Experimental data reported in ChEMBL document CHEMBL4196063, “A novel synthetic peptide inspired on Lys49 phospholipase A2 from Crotalus oreganus abyssus snake venom active against multidrug-resistant clinical isolates” (2018).
The source made the active and inactive calls. The rule behind the calls is not given here. Where a SMILES comes first, the peptide text is derived from it.

Tests used:
Pseudomonas aeruginosa [1] = assay: Antibacterial activity against Pseudomonas aeruginosa 31NM at 575 uM after 24 hrs by agar well diffusion assay; format: functional, organism-based
Procedure, shortened: (§1)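 Agar well diffusion followed Bauer/CLSI with minor changes. Strains were subcultured in MHB and grown on Mueller Hinton agar at 37 °C for a day. Wells were punched aseptically, and 100 μl of peptide in PBS (575 μM) was placed in each well. Plates were incubated at 37 °C for 24 h and inhibition halo diameters measured by caliper. Commercial antibiotics served as positive control, with at least three runs.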

Pseudomonas aeruginosa [2] = assay: Antibacterial activity against Pseudomonas aeruginosa ATCC 27853 at 575 uM after 24 hrs by agar well diffusion assay; format: functional, organism-based; procedure, shortened: as §1
Escherichia coli [3] = assay: Antibacterial activity against Escherichia coli ATCC 25922 at 575 uM after 24 hrs by agar well diffusion assay; format: functional, organism-based; procedure, shortened: as §1
Staphylococcus aureus [4] = assay: Antibacterial activity against Staphylococcus aureus BEC9393 at 575 uM after 24 hrs by agar well diffusion assay; format: functional, organism-based; procedure, shortened: as §1
Staphylococcus aureus [5] = assay: Antibacterial activity against Staphylococcus aureus rib1 at 575 uM after 24 hrs by agar well diffusion assay; format: functional, organism-based; procedure, shortened: as §1
Pseudomonas aeruginosa [6] = assay: Antibacterial activity against Pseudomonas aeruginosa 31NM at 5.95 to 190 uM after 24 hrs by CLSI broth microdilution method; format: functional, organism-based
Procedure, shortened: (§2)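 Strains were kept frozen in MHB with 20% glycerol, subcultured in MHB, and grown on Mueller Hinton agar at 37 °C for a day. Peptide was dissolved in medium and serially diluted into MHB in 96-well plates, then bacterial suspension was added (1 × 10⁸ CFU/ml). Plates were held at 37 °C for 24 h and growth inhibition read at 595 nm. Runs were done at least three times, mean ± SD.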

Pseudomonas aeruginosa [7] = assay: Antibacterial activity against Pseudomonas aeruginosa ATCC 27853 at 5.95 to 190 uM after 24 hrs by CLSI broth microdilution method; format: functional, organism-based; procedure, shortened: as §2
Escherichia coli [8] = assay: Antibacterial activity against Escherichia coli ATCC 25922 at 5.95 to 190 uM after 24 hrs by CLSI broth microdilution method; format: functional, organism-based; procedure, shortened: as §2
Staphylococcus aureus [9] = assay: Antibacterial activity against Staphylococcus aureus BEC9393 at 5.95 to 190 uM after 24 hrs by CLSI broth microdilution method; format: functional, organism-based; procedure, shortened: as §2
Staphylococcus aureus [10] = assay: Antibacterial activity against Staphylococcus aureus rib1 at 5.95 to 190 uM after 24 hrs by CLSI broth microdilution method; format: functional, organism-based; procedure, shortened: as §2
Pseudomonas aeruginosa [11] = assay: Growth inhibition of Pseudomonas aeruginosa ATCC 27853 at 5.95 uM after 24 hrs by CLSI broth microdilution method; format: functional; details: ATCC 27853, 24 h, read-out: GI
Procedure, shortened: (§3)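 Broth microdilution per CLSI. Peptide dissolved in Mueller Hinton broth and serially diluted (5.95–190 μM tested) in MHB. Bacteria were subcultured in MHB and grown on Mueller Hinton agar at 37 °C for a day, then added at 1 × 10⁸ CFU/ml. Incubation 37 °C for 24 h, with growth read at 595 nm. Antibiotic positive and medium negative controls. At least three runs, mean ± SD.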

Pseudomonas aeruginosa [12] = assay: Growth inhibition of Pseudomonas aeruginosa 31NM at 5.95 uM after 24 hrs by CLSI broth microdilution method; format: functional; details: read-out: GI; procedure, shortened: as §3

SMILES	Activity (Pseudomonas aeruginosa [1])	Activity (Pseudomonas aeruginosa [2])	Activity (Escherichia coli [3])	Activity (Staphylococcus aureus [4])	Activity (Staphylococcus aureus [5])	Activity (Pseudomonas aeruginosa [6])	Activity (Pseudomonas aeruginosa [7])	Activity (Escherichia coli [8])	Activity (Staphylococcus aureus [9])	Activity (Staphylococcus aureus [10])	inhibition of growth at 5.95 µM (Pseudomonas aeruginosa [11])	inhibition of growth at 5.95 µM (Pseudomonas aeruginosa [12])
CC(C)C[C@H](NC(=O)[C@H](Cc1ccccc1)NC(=O)[C@H](CCCCN)NC(=O)[C@@H]1CCCN1C(=O)[C@@H](N)Cc1ccc(O)cc1)C(=O)N[C@@H](CS)C(=O)N[C@@H](CCCCN)C(=O)N[C@@H](CCCCN)C(=O)N1CCC[C@H]1C(=O)O (H-YPKFLCKKP-OH)	inactive	inactive	inactive	inactive	inactive							
CC[C@H](C)[C@H](NC(=O)[C@H](CCCNC(=N)N)NC(=O)[C@H](Cc1ccc(O)cc1)NC(=O)[C@H](CCCCN)NC(=O)[C@@H](N)CCCCN)C(=O)N[C@@H](Cc1ccc(O)cc1)C(=O)N1CCC[C@H]1C(=O)N[C@@H](CCCCN)C(=O)N[C@@H](Cc1ccccc1)C(=O)N[C@@H](CC(C)C)C(=O)N[C@@H](CS)C(=O)N[C@@H](CCCCN)C(=O)N[C@@H](CCCCN)C(=O)O (H-KKYRIYPKFLCKK-OH)	Active	Active	Active	Active	Active	Active	Active	Active	Active	Active	52%	48%
